# In ChEMBL document CHEMBL4376814, “Novel cyclin-dependent kinase 9 (CDK9) inhibitor with suppression of cancer stemness activity against non-small-cell lung cancer” (Eur J Med Chem, 2019):
# Calls of active or inactive are those of the source. No cut-off for these calls is given here.
# Tests used:
# [1] = tested on: Ribosomal protein S6 kinase beta-1 (Homo sapiens), P23443 [T412E]; test: Inhibition of recombinant full-length human p70S6K (1 to 421 residues) T412E mutant at 1 uM using KKRNRTLTV as substrate measured after 40 mins in presence of [gamma33P]ATP by scintillation counting method relative to control
# [2] = target: Phosphatidylinositol 4-phosphate 3-kinase C2 domain-containing subunit alpha (Homo sapiens) (UniProt O00443); test: Inhibition of recombinant human PI3KC2alpha (299 to end residues) at 1 uM using phosphatidylinositol as substrate measured after 40 mins by HTRF assay relative to control
# [3] = tested on: Receptor tyrosine-protein kinase erbB-2 (Homo sapiens), P04626 [G778D]; test: Inhibition of recombinant human ErbB2 (676 to end residues) G778D mutant at 1 uM using poly(Glu, Tyr) 4:1 as substrate measured after 40 mins in presence of [gamma33P]ATP by scintillation counting method relative to control
# [4] = target: Ephrin type-A receptor 5 (Homo sapiens) (UniProt P54756); test: Inhibition of recombinant human EphA5 (655 to 956 residues) at 1 uM using poly(Glu, Tyr) 4:1 as substrate measured after 40 mins in presence of [gamma33P]ATP by scintillation counting method relative to control
# [5] = target: Tyrosine-protein kinase ABL1 (Homo sapiens) (UniProt P00519); test: Inhibition of human ABL1 at 1 uM using EAIYAAPFAKKK as substrate measured after 40 mins by [gamma33P]ATP by scintillation counting method relative to control
# Outline: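 Percent inhibition of kinase activity at a single compound concentration, measured by the outsourced Eurofins KinaseProfiler panel. Values are the mean of two independent experiments.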
# [6] = target: Serine/threonine-protein kinase MARK2 (Homo sapiens) (UniProt Q7KZI7); test: Inhibition of recombinant full-length human PAR1Balpha at 1 uM using KKKVSRSGLYRSPSMPENLNRPR as substrate measured after 40 mins in presence of [gamma33P]ATP by scintillation counting method relative to control
# [7] = target: Leukocyte tyrosine kinase receptor (Homo sapiens) (UniProt P29376); test: Inhibition of recombinant human LTK (450 to end residues) at 1 uM using GEEPLYWSFPAKKK as substrate measured after 40 mins in presence of [gamma33P]ATP by scintillation counting method relative to control
# [8] = species: Homo sapiens; test: Inhibition of recombinant human DDR1 V833L mutant (492 to end residues) at 1 uM using KKKSPGEYVNIEFG as substrate measured after 40 mins in presence of [gamma33P]ATP by scintillation counting method relative to control
# [9] = target: Eukaryotic translation initiation factor 2-alpha kinase 1 (Homo sapiens) (UniProt Q9BQI3); test: Inhibition of recombinant human HRI (140 to end residues) at 1 uM using RSRSRSRSRSRSRSR as substrate measured after 120 mins in presence of [gamma33P]ATP by scintillation counting method relative to control
# [10] = target: Hepatocyte growth factor receptor (Homo sapiens) (UniProt P08581); test: Inhibition of recombinant human MET A1209G/V1290L mutant (974 to end residues) at 1 uM using KKKGQEEEYVFIE as substrate measured after 40 mins in presence of [gamma33P]ATP by scintillation counting method relative to control
# [11] = tested on: Serine/threonine-protein kinase Chk2 (Homo sapiens), O96017 [I157T]; test: Inhibition of recombinant human CHK2 I157T mutant (5 to end residues) at 1 uM using KKKVSRSGLYRSPSMPENLNRPR as substrate measured after 40 mins in presence of [gamma33P]ATP by scintillation counting method relative to control
# Outline: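 Single-point inhibition at 1 µM was measured in the Eurofins KinaseProfiler panel. Values are the mean of two independent experiments.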
# [12] = target: Serine/threonine-protein kinase pim-1 (Homo sapiens) (UniProt P11309); test: Inhibition of recombinant full-length human Pim-1 at 1 uM using KKRNRTLTV as substrate measured after 40 mins in presence of [gamma33P]ATP by scintillation counting method relative to control
# [13] = species: Homo sapiens; test: Inhibition of recombinant human ARAF Y301D/Y302D mutant (273 to end residues) at 1 uM using myelin basic protein as substrate measured after 40 mins in presence of [gamma33P]ATP by scintillation counting method relative to control
# [14] = target: Protein kinase C alpha type (Homo sapiens) (UniProt P17252); test: Inhibition of recombinant full-length human PKCalpha at 1 uM using histone H1 as substrate measured after 40 mins in presence of [gamma33P]ATP by scintillation counting method relative to control
# [15] = target: Tau-tubulin kinase 2 (Homo sapiens) (UniProt Q6IQ55); test: Inhibition of recombinant human TTBK2 (1 to 331 residues) at 1 uM using casein as substrate measured after 40 mins in presence of [gamma33P]ATP by scintillation counting method relative to control
# [16] = tested on: NCI-H1299; test: Antitumour activity against human H1299 cells xenografted in Balb/c mouse assessed as inhibition of tumour growth at 80 mg/kg, po administered for 21 days by digital caliper method relative to control; assay type: functional; conditions: 504 h, read-out: TGI
# Outline: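 Female nude mice, 6-8 weeks old, injected subcutaneously with 1×10^6 H1299 cells (100 µL of a 1×10^7/mL suspension in serum-free medium). At 100-120 mm3, randomized into groups of 5. Dosed orally each day for 21 days with drug dissolved in DMSO, or with vehicle. Caliper measurements and body weight taken every other day. Volume = short²×long×0.5. Growth inhibition based on change in volume relative to vehicle. Tumours weighed at the end.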
# [17] = target: Serine/threonine-protein kinase VRK2 (Homo sapiens) (UniProt Q86Y07); test: Inhibition of recombinant human VRK2 (1 to 336 residues) at 1 uM using casein as substrate measured after 40 mins in presence of [gamma33P]ATP by scintillation counting method relative to control
# [18] = tested on: Protein kinase C eta type (Homo sapiens), P24723 [UNDEFINED MUTATION]; test: Inhibition of recombinant human PKCeta V108L/G109R/L392Q mutant (2 to end residues) at 1 uM using ERMRPRKRQGSVRRRV as substrate measured after 40 mins in presence of [gamma33P]ATP by scintillation counting method relative to control
# [19] = target: Serine/threonine-protein kinase Nek7 (Homo sapiens) (UniProt Q8TDX7); test: Inhibition of recombinant human NEK7 (2 to end residues) at 1 uM using FLAKSFGSPNRAY as substrate measured after 40 mins in presence of [gamma33P]ATP by scintillation counting method relative to control
# [20] = tested on: A549; test: Induction of apoptosis in human A549 cells assessed as early apoptotic cells at 0.25 uM after 48 hrs by AnnexinV-FITC/PI staining-based flow cytometric analysis (reference value: 2.91%); assay type: functional
# [21] = target: Cyclin-dependent kinase 9 (Homo sapiens) (UniProt P50750); conditions: 0.25 to 1 uM
# Tyrosine-protein kinase ABL1 (Homo sapiens), sequence (P00519 whole entry): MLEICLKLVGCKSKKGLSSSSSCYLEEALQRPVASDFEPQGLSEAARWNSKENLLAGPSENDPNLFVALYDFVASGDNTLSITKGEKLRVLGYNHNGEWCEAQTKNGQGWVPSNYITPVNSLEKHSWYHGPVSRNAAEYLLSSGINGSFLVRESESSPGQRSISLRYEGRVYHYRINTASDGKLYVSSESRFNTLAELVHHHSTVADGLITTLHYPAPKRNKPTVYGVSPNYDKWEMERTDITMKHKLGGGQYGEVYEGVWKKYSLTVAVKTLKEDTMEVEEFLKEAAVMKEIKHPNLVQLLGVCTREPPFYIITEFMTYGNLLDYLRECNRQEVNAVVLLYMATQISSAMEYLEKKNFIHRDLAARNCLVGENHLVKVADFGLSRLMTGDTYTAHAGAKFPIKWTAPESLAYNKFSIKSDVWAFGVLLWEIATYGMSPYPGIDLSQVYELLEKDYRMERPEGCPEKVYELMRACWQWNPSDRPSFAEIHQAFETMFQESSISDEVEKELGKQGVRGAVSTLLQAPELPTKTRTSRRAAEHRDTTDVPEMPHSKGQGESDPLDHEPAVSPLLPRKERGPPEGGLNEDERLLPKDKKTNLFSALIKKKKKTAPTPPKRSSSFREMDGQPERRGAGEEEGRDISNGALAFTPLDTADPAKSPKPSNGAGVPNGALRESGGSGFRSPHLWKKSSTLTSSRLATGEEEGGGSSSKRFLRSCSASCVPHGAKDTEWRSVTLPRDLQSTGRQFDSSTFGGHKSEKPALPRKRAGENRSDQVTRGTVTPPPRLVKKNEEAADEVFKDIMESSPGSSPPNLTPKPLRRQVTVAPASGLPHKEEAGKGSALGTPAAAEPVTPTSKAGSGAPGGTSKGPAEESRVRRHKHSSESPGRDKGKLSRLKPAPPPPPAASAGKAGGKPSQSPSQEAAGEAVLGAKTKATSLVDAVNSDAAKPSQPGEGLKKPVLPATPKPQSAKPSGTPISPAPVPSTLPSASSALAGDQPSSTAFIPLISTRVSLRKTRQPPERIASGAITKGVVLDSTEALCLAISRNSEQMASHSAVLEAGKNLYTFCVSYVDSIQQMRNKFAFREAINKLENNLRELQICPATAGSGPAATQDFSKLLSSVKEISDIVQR
# Hepatocyte growth factor receptor (Homo sapiens), sequence (P08581 whole entry): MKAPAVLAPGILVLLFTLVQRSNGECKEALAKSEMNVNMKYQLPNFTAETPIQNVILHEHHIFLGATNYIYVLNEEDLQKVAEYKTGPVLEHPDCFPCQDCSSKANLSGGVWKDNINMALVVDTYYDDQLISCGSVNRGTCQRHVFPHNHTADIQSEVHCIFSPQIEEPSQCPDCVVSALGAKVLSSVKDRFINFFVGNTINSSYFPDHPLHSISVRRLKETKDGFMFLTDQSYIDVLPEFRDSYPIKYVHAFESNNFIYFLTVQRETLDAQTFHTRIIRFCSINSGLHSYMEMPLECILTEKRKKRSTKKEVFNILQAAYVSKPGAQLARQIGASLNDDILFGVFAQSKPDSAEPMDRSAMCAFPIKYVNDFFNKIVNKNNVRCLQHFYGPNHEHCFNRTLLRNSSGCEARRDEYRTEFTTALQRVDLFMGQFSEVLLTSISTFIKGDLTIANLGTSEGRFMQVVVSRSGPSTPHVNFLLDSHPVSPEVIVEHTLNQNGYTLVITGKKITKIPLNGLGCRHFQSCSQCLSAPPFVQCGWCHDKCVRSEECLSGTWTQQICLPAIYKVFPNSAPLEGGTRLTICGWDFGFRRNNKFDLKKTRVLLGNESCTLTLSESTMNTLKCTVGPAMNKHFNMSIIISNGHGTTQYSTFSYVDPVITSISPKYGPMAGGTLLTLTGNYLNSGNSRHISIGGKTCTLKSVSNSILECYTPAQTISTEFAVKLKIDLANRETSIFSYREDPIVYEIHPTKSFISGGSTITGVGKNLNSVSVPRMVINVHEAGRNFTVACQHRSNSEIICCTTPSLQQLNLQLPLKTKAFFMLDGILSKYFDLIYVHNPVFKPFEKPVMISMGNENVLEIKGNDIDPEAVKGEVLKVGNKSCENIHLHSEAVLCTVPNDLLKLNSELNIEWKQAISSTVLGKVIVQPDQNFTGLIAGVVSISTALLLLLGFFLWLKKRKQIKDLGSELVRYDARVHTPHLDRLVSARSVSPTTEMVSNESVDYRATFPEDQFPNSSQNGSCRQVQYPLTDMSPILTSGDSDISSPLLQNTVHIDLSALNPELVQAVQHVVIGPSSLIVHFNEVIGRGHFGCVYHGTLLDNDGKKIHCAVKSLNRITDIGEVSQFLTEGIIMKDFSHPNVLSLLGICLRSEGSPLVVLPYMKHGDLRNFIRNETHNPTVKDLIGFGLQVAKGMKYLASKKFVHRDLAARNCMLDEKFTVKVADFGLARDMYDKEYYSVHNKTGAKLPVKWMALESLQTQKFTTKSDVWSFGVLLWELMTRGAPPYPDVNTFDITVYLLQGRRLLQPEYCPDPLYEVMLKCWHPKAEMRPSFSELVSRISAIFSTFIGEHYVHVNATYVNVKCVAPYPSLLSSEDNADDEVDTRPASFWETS
# Leukocyte tyrosine kinase receptor (Homo sapiens), sequence (P29376 whole entry): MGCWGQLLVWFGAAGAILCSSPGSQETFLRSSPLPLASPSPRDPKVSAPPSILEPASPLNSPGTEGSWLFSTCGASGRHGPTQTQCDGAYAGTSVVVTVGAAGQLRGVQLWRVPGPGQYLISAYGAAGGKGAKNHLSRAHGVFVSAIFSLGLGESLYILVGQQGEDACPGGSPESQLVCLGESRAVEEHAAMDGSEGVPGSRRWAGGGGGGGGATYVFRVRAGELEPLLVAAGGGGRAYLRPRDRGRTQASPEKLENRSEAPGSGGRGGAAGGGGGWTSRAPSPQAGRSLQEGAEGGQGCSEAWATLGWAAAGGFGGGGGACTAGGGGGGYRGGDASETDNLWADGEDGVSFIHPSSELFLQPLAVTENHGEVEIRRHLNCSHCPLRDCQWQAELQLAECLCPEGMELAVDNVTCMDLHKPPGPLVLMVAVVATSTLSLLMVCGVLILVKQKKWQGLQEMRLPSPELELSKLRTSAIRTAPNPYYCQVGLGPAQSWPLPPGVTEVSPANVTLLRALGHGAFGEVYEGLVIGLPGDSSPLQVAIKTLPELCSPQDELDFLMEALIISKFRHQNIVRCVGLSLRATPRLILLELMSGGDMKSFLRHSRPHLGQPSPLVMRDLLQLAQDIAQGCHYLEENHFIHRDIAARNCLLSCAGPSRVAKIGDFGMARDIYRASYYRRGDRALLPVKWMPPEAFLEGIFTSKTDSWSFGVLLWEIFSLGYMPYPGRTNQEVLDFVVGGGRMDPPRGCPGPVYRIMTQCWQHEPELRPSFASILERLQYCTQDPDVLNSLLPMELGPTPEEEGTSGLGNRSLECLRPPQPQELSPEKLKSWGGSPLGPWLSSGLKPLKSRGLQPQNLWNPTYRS
# Serine/threonine-protein kinase MARK2 (Homo sapiens), sequence (Q7KZI7 whole entry): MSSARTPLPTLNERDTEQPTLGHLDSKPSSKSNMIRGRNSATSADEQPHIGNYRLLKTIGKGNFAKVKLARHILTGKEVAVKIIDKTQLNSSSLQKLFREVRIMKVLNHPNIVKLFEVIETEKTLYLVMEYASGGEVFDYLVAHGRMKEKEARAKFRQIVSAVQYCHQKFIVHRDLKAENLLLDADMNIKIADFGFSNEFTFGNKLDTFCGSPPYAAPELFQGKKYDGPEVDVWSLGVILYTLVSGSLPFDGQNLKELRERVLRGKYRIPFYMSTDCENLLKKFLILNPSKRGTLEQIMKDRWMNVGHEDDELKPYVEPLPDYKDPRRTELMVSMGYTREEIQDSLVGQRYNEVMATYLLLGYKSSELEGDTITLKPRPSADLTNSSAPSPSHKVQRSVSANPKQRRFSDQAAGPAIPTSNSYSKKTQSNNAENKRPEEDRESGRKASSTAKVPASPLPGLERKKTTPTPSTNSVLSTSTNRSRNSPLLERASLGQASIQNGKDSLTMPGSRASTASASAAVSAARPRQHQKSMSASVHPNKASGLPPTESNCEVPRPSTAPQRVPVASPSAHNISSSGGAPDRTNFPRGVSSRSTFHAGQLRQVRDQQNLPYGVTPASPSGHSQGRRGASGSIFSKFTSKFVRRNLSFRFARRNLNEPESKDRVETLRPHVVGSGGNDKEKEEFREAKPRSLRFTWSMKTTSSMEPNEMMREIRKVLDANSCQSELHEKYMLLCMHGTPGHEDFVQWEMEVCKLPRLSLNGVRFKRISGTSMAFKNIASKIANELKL
# Serine/threonine-protein kinase Nek7 (Homo sapiens), sequence (Q8TDX7 whole entry, looked up): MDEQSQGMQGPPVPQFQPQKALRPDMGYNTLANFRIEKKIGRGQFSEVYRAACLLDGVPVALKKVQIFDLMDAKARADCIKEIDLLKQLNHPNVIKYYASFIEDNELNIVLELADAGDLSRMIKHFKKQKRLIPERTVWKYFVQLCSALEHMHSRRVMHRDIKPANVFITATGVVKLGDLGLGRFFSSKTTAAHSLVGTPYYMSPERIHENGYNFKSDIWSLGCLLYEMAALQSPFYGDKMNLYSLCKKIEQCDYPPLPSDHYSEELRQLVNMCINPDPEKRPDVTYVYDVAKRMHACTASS
# Ribosomal protein S6 kinase beta-1 (Homo sapiens), P23443 [T412E], sequence (P23443 whole entry T412E, looked up, the tested form may be a part): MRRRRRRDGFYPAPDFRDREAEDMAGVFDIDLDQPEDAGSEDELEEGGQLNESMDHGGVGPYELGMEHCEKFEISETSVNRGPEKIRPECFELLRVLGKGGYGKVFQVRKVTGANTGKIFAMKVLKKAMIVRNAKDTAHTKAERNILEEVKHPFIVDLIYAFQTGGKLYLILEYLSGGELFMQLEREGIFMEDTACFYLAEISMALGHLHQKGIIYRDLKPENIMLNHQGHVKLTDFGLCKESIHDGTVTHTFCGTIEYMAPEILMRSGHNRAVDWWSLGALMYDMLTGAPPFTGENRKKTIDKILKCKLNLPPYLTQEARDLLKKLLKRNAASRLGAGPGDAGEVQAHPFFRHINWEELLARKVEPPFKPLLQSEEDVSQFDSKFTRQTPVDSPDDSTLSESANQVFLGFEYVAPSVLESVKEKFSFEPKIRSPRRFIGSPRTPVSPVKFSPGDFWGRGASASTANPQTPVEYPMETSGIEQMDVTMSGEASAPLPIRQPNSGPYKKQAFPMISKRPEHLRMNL
smiles,measurement,setting,value
CN(C)C(=O)c1cc2cnc(Nc3ccc(NC(=O)CCCCCCCN=C=S)cc3)nc2n1C1CCCC1,inhibition,[1],40%
same,inhibition,[2],-3%
same,inhibition,[3],-1%
same,inhibition,[4],6%
same,inhibition,[5],88%
same,inhibition,[6],2%
same,inhibition,[7],33%
same,inhibition,[8],47%
same,inhibition,[9],30%
same,inhibition,[10],84%
same,inhibition,[11],43%
same,inhibition,[12],8%
same,inhibition,[13],-1%
same,inhibition,[14],68%
same,inhibition,[15],-5%
same,inhibition in vivo at 80 mg/kg,[16],94.7%
same,inhibition,[17],0%
same,inhibition,[18],-3%
same,inhibition,[19],-6%
same,Activity,[20],1.76%
same,inhibition,[21],Active
